Source: PubChem BioAssay
SKN-1 inh: blocks SKN-1 activity in C. elegans; AID 624304; C. elegans VP596 Pgst-4::GFP/RFP ratio, acrylamide-induced, 24 h; inhibition, % at 21.8 µM; actives 0.49% (n = 360,000);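 active = interference check ratio from 0.5 to 1.5 plus GFP to RFP signal ratio inhibition reaching or exceeding a fixed threshold, cut at about 30% in these data, passing the limit was not always enough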
DAGLB inhibitor: blocks human DAGLB lipase activity; HEK293T DAGLB membrane lysate, EnzChek fluorogenic substrate; inhibition, % at 5.17 µM; actives 0.059% (n = 340,000); in the data active = inhibition above about 34%;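 also: 0% = enzyme with vehicle and 100% = wells lacking enzyme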
Target sequence (Q8NCG7 whole entry, looked up): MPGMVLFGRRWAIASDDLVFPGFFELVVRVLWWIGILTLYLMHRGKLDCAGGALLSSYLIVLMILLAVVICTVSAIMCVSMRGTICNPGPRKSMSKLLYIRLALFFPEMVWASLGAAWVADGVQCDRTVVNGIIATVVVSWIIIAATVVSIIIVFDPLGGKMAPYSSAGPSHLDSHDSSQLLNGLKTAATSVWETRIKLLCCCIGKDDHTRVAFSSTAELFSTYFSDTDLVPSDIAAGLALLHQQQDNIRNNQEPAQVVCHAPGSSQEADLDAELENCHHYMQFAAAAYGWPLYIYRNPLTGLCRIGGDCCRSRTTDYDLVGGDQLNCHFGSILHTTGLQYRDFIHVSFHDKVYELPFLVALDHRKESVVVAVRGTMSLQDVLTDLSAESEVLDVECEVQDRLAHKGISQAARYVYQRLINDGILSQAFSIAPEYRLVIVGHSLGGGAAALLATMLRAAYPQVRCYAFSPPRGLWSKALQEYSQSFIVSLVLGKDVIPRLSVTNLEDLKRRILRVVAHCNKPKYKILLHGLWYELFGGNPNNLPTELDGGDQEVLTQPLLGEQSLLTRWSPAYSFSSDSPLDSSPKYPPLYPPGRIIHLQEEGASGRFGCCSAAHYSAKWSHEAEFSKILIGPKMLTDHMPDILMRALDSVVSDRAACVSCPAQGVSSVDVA
DDE Tn7 FP inh: inhibitors of Tn7 peptide binding to human fibrin DD(E); FP displacement of FITC-Tn7 peptide from fibrin DD(E); 0% = median of compound wells per plate; inhibition, % at 8.3 µM; actives 0.13% (n = 370,000);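 active = inhibition above the mean of compounds falling within the control limits plus 3 SD of them, cut at about 14% in these data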;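 also: 0% = plate median of compound wells and 100% = 10 µM Aha-Tn7 peptide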
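System: human fibrin DD(E); quantity: Fibrin-DD(E) at 2 µM final; also added: fluorescent Tn7 probe at 0.1 µM; compound dosing: single nominal test concentration of 8.3 µM per compound; schedule: 10 min preincubation, 3 h with tracer, room temperature; detection: fluorescence polarization of the labelled Tn7 tracer; repeats: one replicate per compound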
PolyA inhibitor: yeast polyadenylation inhibition; S. cerevisiae SKY197-pL101 polyadenylation reporter, beta-gal luminescence; efflux-impaired pdr1/pdr3 knockout yeast; score 100 = 6 SD above DMSO; activity score, % at 12 µM; actives 0.02% (n = 300,000); AID 1875;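 active = lowest replicate activity score at least 50, where 100 means six control SD above control mean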;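 also: yeast exposed to compound for 9 h at 30 °C; higher score means more reporter readthrough which indicates perturbed polyadenylation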
MT1-MMP act inh: MT1-MMP (human) activation inhibition; HT1080 RFP-PRO-GFP cells, GFP/RFP ratio fluorescence, overnight; percent of plate control window, DMSO zero; GFP/RFP ratio change, % at 20 µM; P50281; actives 0.061% (n = 360,000);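 active = GFP/RFP ratio change of at least 30% with cell ATP level not reduced by more than half and red fluorescence within 50% of control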
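Test system: HT1080 RFP-PRO-GFP cells; Benchmarks: DMSO and RFP-L50D-GFP cell wells; Timing: cells overnight before dosing, compound overnight, 37 °C, 5% CO2; Compound: one 20 µM compound dose with 1% DMSO; Read-out: GFP/RFP fluorescence ratio.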
Tn6 DDE FP: inhibitors of Tn6 peptide binding to human fibrin DD(E); P02675; Fibrin DD(E) TRITC-Tn6 fluorescence polarization displacement; inhibition, % at 8.3 µM; actives 0.21% (n = 370,000);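 active = inhibition above a per-campaign cutoff: mean of compounds within control limits plus 3 SD, cut at about 15% in these data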;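 also: 0% = median of all compound wells on the plate and 100% = blocking peptide control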
* = called active by the depositor. Most compounds without a hit are left out; they make up all but 0.9% or so of the library.

`O=C(c1ccc(Cl)cc1)N1CCN(c2ccccn2)CC1` gave DDE Tn7 FP inh 3.6 and Tn6 DDE FP 5.3.
Screening Clc1ccc(-c2csc(-c3cccnc3)n2)s1 returned SKN-1 inh 91.9*, DAGLB inhibitor -10.2, DDE Tn7 FP inh -1.8, PolyA inhibitor -41.9, MT1-MMP act inh 5.2 and Tn6 DDE FP -4.1.
Screening O=C(O)CCNc1ccc(NCCC(=O)O)c2c1C(=O)c1ccccc1C2=O returned SKN-1 inh 28.7, DAGLB inhibitor 1.3, DDE Tn7 FP inh 6.6, PolyA inhibitor -4.8 and Tn6 DDE FP 11.5.
`Fc1ccc(-c2nnc(-c3ccc4ccccc4c3)o2)cc1` gave SKN-1 inh 43.1*, DAGLB inhibitor -16.8, DDE Tn7 FP inh -1.7, MT1-MMP act inh -3.8 and Tn6 DDE FP -0.9.
For Cc1ccccc1Cn1cc(COC(=O)N2CCOCC2)nn1 the results were DDE Tn7 FP inh 6.6 and Tn6 DDE FP 9.9.
Screening CCC(C(=O)Nc1cccc(S(=O)(=O)N(C)c2ccccc2)c1)c1ccccc1 (centres undefined) returned SKN-1 inh 40.3*, DAGLB inhibitor -4.8, DDE Tn7 FP inh -4.3, MT1-MMP act inh -1.5 and Tn6 DDE FP -7.7.
Screening CC(=O)OCCCN1CCC2(CCC(c3ccccc3)CC2)C1=O (centres undefined) returned DDE Tn7 FP inh 4.5 and Tn6 DDE FP -0.3.
Screening Cc1ccc(S(=O)(=O)N2CCCC(C(=O)Nc3c(C)n(C)n(-c4ccccc4)c3=O)C2)cc1C (centres undefined) returned DDE Tn7 FP inh 2.9 and Tn6 DDE FP 6.9.
Screening CCn1c(CCC(=O)Nc2nc3c(s2)CCCC3)nc2cc(S(=O)(=O)N(C)C)ccc21 returned SKN-1 inh 54.5*, DAGLB inhibitor -0.3, DDE Tn7 FP inh 1.1, PolyA inhibitor -17.0, MT1-MMP act inh -1.6 and Tn6 DDE FP -0.7.
COc1ccc(N2C(=O)/C(=C/c3ccc([N+](=O)[O-])cc3)C=C2c2ccccc2)cc1 was read as SKN-1 inh 39.6*, DAGLB inhibitor 3.5, DDE Tn7 FP inh 9.8, PolyA inhibitor -5.8, MT1-MMP act inh -4.2 and Tn6 DDE FP 0.7.
Screening O=S(=O)(CC(O)COc1ccccc1Cl)c1ccccc1 (centres undefined) returned SKN-1 inh 2.5, DAGLB inhibitor -2.2, DDE Tn7 FP inh -8.6, PolyA inhibitor 9.8, MT1-MMP act inh 0.4 and Tn6 DDE FP -4.3.
`COc1ccccc1N1CCN(C(=O)CNS(=O)(=O)c2ccc(Br)s2)CC1` gave SKN-1 inh -11.4, DAGLB inhibitor -1.3, DDE Tn7 FP inh 3.4, PolyA inhibitor -3.5, MT1-MMP act inh -1.9 and Tn6 DDE FP 7.0.
`COc1nc(-c2ccccc2)ccc1-c1noc(-c2ccco2)n1` gave SKN-1 inh 63.3*, DAGLB inhibitor -14.1, DDE Tn7 FP inh 1.8, PolyA inhibitor -16.3, MT1-MMP act inh -3.1 and Tn6 DDE FP 6.2.
Screening CCOC(=O)COn1c(-c2cccc(Cl)c2)nc2ccc([N+](=O)[O-])cc21 returned SKN-1 inh 38.0*, DAGLB inhibitor -1.5, DDE Tn7 FP inh 1.2, PolyA inhibitor -15.4, MT1-MMP act inh -1.3 and Tn6 DDE FP -4.8.
`CCCC1CCC2(CCCN2CCOC(=S)Nc2ccccc2OC)CC1` (centres undefined) gave DDE Tn7 FP inh -1.2 and Tn6 DDE FP -4.6.
CC(C)Sc1nc(N)nc(-c2cccs2)c1C#N was read as SKN-1 inh 39.6*, DAGLB inhibitor -4.6, DDE Tn7 FP inh -5.2, PolyA inhibitor -29.2, MT1-MMP act inh -6.0 and Tn6 DDE FP -6.1.
Screening Cn1c(=O)c(NCCc2ccccc2)c2c3c(cccc31)C(=O)c1ccccc1-2 returned SKN-1 inh 46.4, DAGLB inhibitor inactive, DDE Tn7 FP inh -1.0, PolyA inhibitor -13.4, MT1-MMP act inh -66.8 and Tn6 DDE FP active.
c1ccc(-c2c[nH]c3ccc(OCc4ccc5ccccc5n4)c(-c4ccccc4)c23)cc1 was read as DDE Tn7 FP inh 3.0 and Tn6 DDE FP 4.5.
CCOc1cc(/C=C2\N=C(SC(C)C(N)=O)N(c3ccc(OC(F)F)cc3)C2=O)ccc1O (centres undefined) was read as SKN-1 inh -4.6, DAGLB inhibitor -3.4, DDE Tn7 FP inh -23.2, PolyA inhibitor 157.5*, MT1-MMP act inh -81.3 and Tn6 DDE FP -6.2.
Screening Cc1ccc(-c2nc(-c3ccncc3)no2)cc1 returned SKN-1 inh 42.5*, DAGLB inhibitor -6.9, DDE Tn7 FP inh -3.9, PolyA inhibitor -3.6, MT1-MMP act inh 2.0 and Tn6 DDE FP -1.5.
`COC(=O)c1cc2occc2n1Cc1ccc(Cl)cc1` gave SKN-1 inh 3.4, DAGLB inhibitor -10.2, DDE Tn7 FP inh -0.4, PolyA inhibitor -17.8, MT1-MMP act inh -4.7 and Tn6 DDE FP 3.0.
For Cc1onc(-c2ccc(Cl)cc2)c1-c1ccn(S(=O)(=O)c2ccccc2)n1 the results were DDE Tn7 FP inh -1.5 and Tn6 DDE FP -9.2.
Screening O=C(CSc1nnc(-c2cnccn2)n1-c1ccccc1)c1ccc(F)cc1 returned DDE Tn7 FP inh -7.0 and Tn6 DDE FP -1.8.
For Cc1ccc(S(=O)(=O)NCCc2nc3ccccc3[nH]2)cc1 the results were SKN-1 inh -9.1, DAGLB inhibitor -0.1, DDE Tn7 FP inh 8.7, PolyA inhibitor 12.8, MT1-MMP act inh 2.6 and Tn6 DDE FP 3.2.
CCCCCCn1c(N2CCC(C(N)=O)CC2)nc2c1c(=O)n(C)c(=O)n2C was read as SKN-1 inh 45.1*, DAGLB inhibitor -0.5, DDE Tn7 FP inh -7.8, PolyA inhibitor 9.8, MT1-MMP act inh 0.3 and Tn6 DDE FP -1.3.
For COc1ccc(-c2ccc(-c3noc(-c4ccco4)n3)c(OC)n2)cc1 the results were SKN-1 inh 6.0, DAGLB inhibitor -7.2, DDE Tn7 FP inh 1.9, PolyA inhibitor 9.7, MT1-MMP act inh -4.3 and Tn6 DDE FP -0.3.
Screening Clc1ccc(OCc2nc(-c3ccncc3)no2)c(Br)c1 returned SKN-1 inh 50.6*, DAGLB inhibitor -3.5, DDE Tn7 FP inh 1.7, PolyA inhibitor -11.4, MT1-MMP act inh -0.7 and Tn6 DDE FP -6.6.
`Cc1ccc(-c2nnc(NC(=O)COc3ccc(F)cc3Cl)o2)cc1C` gave DDE Tn7 FP inh 3.9 and Tn6 DDE FP 0.6.
Screening Cc1ccsc1CN(C)CC(=O)Nc1ccc([N+](=O)[O-])cc1Cl returned SKN-1 inh 26.7, DAGLB inhibitor -16.9, DDE Tn7 FP inh 5.2, PolyA inhibitor -32.1, MT1-MMP act inh 1.1 and Tn6 DDE FP 1.4.
`CCOC(=O)N1CCN(C(=O)C[C@H]2C[C@@]3(C(=O)OC)C(=C[C@H](C(C)(C)C)O[C@@H]3C)N(CCc3ccc(OC)c(OC)c3)C2=O)CC1` gave DDE Tn7 FP inh 2.2 and Tn6 DDE FP 8.8.
